Converted amounts (≈) assume the structure as drawn.
Columns and labels:
[1] = Half life in rat liver microsomes at 3 uM; format: ADME, Microsome
How it was run: (§1)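 Compound at 3 µM was incubated with pooled male rat liver microsomes (0.3 mg protein/mL) in 0.1 M phosphate buffer pH 7.4 with 1 mM EDTA. The reaction was started with NADPH (1 mM final) at 37 °C and sampled at 0, 5, 15, 30 and 45 min.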

[2] = Intrinsic clearance in rat liver microsomes at 3 uM; format: ADME, Microsome; conditions: read-out: CLH; how it was run: as §1
[3] = Aqueous solubility of the compound at pH 7.4 after 24 hrs agitation; format: physicochemical
IMR-90 = experiment: Antiproliferative activity against human IMR90 cells after 72 hrs […]; format: cell-based; conditions: IMR-90, 72 h
HepG2 = experiment: Antiproliferative activity against human HepG2 cells after 72 hrs […]; format: functional, cell-based; conditions: HepG2, 72 h
PC-3 = experiment: Antiproliferative activity against human PC3 cells after 72 hrs […]; format: functional, cell-based; conditions: PC-3, 72 h
MDA-MB-231 = experiment: Antiproliferative activity against human MDA-MB-231 cells after 72 hrs […]; format: functional, cell-based; conditions: MDA-MB-231, 72 h
[4] = target: Protein-S-isoprenylcysteine O-methyltransferase (Homo sapiens, UniProt O60725); experiment: Inhibition of recombinant Icmt (unknown origin) expressed in Sf9 cells assessed as transfer of methyl group from [3H]-S-adenosylmethionine to [3H]-biotin-S-farnesyl-L-cysteine after 30 mins
How it was run: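 Icmt membrane protein was diluted to 0.03 mg/mL in 70 mM HEPES, 100 mM NaCl, 5 mM MgCl2, 3 mM DTT, pH 7.5, and preincubated with inhibitor. The reaction was started with a mix of BFC, SAM and [3H]SAM and run 30 min at 37 °C. It was quenched with excess SAM, captured on streptavidin SPA beads overnight at ambient temperature, and counted. IC50 was taken from % activity versus log concentration, with two independent determinations.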

MIA PaCa-2 = experiment: Antiproliferative activity against human MIAPaCa2 cells after 72 hrs by MTT assay; format: functional, cell-based; conditions: MIA PaCa-2, 72 h

Sequence of Protein-S-isoprenylcysteine O-methyltransferase (O60725 whole entry): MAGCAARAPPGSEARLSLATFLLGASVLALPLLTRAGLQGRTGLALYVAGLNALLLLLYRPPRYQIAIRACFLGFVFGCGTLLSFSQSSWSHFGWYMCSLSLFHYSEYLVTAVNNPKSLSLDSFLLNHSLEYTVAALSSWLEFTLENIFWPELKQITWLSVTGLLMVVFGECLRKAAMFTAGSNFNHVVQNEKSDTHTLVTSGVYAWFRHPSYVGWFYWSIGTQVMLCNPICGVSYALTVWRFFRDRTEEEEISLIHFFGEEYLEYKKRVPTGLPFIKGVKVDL

| IC50 (PC-3) [µM] | IC50 (MDA-MB-231) [µM] | Structure (SMILES) | other results |
| --- | --- | --- | --- |
| 6.31 | 5.14 | CCCCCCCCn1cc(CN(CC)CC)c2cc(-c3cccc(C)c3)ccc21 | half-life at 3 µM [1]: 26.9 min; microsomal CLint at 3 µM [2]: 85.8 µL/min/mg; solubility at 24 h [3]: 1.1 µM (≈ 0.445 µg/mL); IC50 (IMR-90): 5.26 µM; IC50 (HepG2): 4.9 µM |
|  | 8.87 | CCCCCCCCn1cc(CN(CC)CC)c2cccc(F)c21 |  |
| 6.11 | 10.8 | CCCCCCCCn1cc(CN(CC)CC)c2cc(-c3ccc(C#N)cc3)ccc21 |  |
| 1.92 | 2.52 | CCCCCCCCn1cc(CN(CC)CC)c2cc(-c3ccc(N(C)C)nc3)ccc21 | IC50 [4]: 1.63 µM |
| 4.74 | 5.56 | CCCCCCCCn1cc(CN(CC)CC)c2cc(-c3ccc(S(C)(=O)=O)cc3)ccc21 |  |
| 14.9 | 18.1 | CCCCCCCCn1cc(CN(CC)CC)c2cc(-c3cccc(O)c3)ccc21 |  |
|  | 9.14 | CCCCCCCCn1cc(CN(CC)CC)c2ccc(F)cc21 | IC50 [4]: 2.22 µM |
|  | 10.2 | CCCCCCCCn1cc(CN(CC)CC)c2cc(-c3ccc(S(=O)(=O)NC)cc3)ccc21 |  |
| 5.88 | 5.14 | CCCCCCCCn1cc(CN(CC)CC)c2cc(-c3ccncc3F)ccc21 | IC50 [4]: 0.96 µM |
| 21.3 | 22.1 | CCCCCCCCn1cc(CC(N)=O)c2cc(-c3cccc(C)c3)ccc21 | half-life at 3 µM [1]: 44.8 min; microsomal CLint at 3 µM [2]: 53.6 µL/min/mg; IC50 (HepG2): 19.3 µM |
|  | 7.36 | CCCCCCCCn1cc(CN(CC)CC)c2cc(F)ccc21 | IC50 [4]: 4.42 µM |
| 5.84 | 5.5 | CCCCCCCCn1cc(CN(CC)CC)c2cc(-c3cccnc3)ccc21 | IC50 (IMR-90): 5.52 µM |
| 8.47 | 11.1 | CCCCCCCCn1cc(CN(CC)CC)c2cc(-c3cncnc3)ccc21 | IC50 (IMR-90): 9.84 µM |
| 5.74 | 3.85 | CCCCCCCCn1cc(CN(CC)CC)c2cc(-c3cnc(C#N)nc3)ccc21 |  |
|  | 7.5 | CCCCCCCCn1cc(CN(CC)CC)c2c(F)cccc21 |  |
| 2.55 | 2.48 | CCCCCCCCn1cc(CN(CC)CC)c2cc(-c3cnc(N)nc3)ccc21 | half-life at 3 µM [1]: 11.3 min; microsomal CLint at 3 µM [2]: 204 µL/min/mg; IC50 (IMR-90): 2.65 µM; IC50 (MIA PaCa-2): 1.6 µM; IC50 (HepG2): 1.65 µM |
